Bioassay records deposited in PubChem by several laboratories.
TRAIL sens C8 = caspase-8 TRAIL sensitization. NB7+C8 cells + TRAIL, ATPlite viability luminescence. 1% of 360,000 active. inhibition (viability loss, TRAIL sensitization), % at 10 µM;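 active means compounds causing at least 50% loss of cell viability in the single-dose screen, relative to plate controls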
FLuc act counter = firefly luciferase counter-screen for stimulation assays; P08659; 200,000 tested, under 10 active; activation factor at 10 µM; ATPlite luciferase biochemical, luminescence, 10 min; 0 = ATP-free wells, 1 = DMSO control; AID 1027;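 active means luciferase activation factor, scaled between plate controls, of at least 2 with compound at 10 µM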
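Material: Luciferase/luciferin reagent mix; Doses: test compounds dosed from 2 mM stocks in 100% DMSO; Schedule: 10 min incubation after luciferase reagent addition, room temperature; Measured by: luminescence from luciferase reaction; Read-out: luminescence gain marking luciferase activators.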
PKD1 inh = PKD1 (human) kinase inhibition. Q15139. PKD1 kinase fluorescence polarization assay. inhibition, % (concentration not given with the values). 0.056% of 200,000 active; in the data active means inhibition above about 50%
Target sequence (Q15139 whole entry, looked up): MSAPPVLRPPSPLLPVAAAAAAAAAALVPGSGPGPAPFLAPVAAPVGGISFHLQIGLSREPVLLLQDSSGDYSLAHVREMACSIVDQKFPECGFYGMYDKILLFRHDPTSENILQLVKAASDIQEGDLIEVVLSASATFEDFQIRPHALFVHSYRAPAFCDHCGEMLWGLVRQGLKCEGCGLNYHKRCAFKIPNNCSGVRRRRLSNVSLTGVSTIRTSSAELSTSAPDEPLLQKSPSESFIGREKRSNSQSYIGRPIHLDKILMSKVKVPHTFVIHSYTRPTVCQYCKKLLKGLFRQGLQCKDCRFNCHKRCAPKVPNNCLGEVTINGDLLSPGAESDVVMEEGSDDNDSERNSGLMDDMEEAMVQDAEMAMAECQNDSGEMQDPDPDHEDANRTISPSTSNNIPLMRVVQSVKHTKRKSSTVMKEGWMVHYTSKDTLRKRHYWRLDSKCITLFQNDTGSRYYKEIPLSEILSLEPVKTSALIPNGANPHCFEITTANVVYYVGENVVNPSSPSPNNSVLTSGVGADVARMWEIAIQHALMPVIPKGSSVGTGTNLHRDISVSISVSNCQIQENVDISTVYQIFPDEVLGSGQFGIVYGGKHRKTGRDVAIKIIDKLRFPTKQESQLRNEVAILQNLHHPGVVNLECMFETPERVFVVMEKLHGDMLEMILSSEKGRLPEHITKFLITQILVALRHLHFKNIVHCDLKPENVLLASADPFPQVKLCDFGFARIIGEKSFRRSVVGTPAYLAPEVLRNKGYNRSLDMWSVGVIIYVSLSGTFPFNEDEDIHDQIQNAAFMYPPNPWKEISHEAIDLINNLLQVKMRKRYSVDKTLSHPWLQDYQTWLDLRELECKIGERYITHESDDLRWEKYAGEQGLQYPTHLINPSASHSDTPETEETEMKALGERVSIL
Wee1 degr inh = blocks degradation of human Wee1 kinase; HeLa Luc-Wee1K328M stability, luciferase luminescence; 100% = proteasome inhibitor MG132 effect; reporter increase, % at 5 µM; 1.2% of 220,000 active;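 active means activation above the mean of all tested compounds plus 3 SD, set per screening run, cut at about 8.8% in these data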;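 further: cells exposed to compound for 20 h before luminescence read; 0% = DMSO alone and 100% = MG132 at 30 µM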
FLuc inh counter = counter-screen for luciferase assay inhibitors: firefly luciferase inhibition. ATPLite firefly luciferase biochemical luminescence, 10 min. 1.5% of 200,000 active. P08659. inhibition, % at 10 µM. AID 1006;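 active means inhibition above about 50% when tested at 10 µM, limit read from the data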
PPC-1+TRAIL kill = kills PPC-1 cancer cells in the presence of TRAIL. PPC-1 cells + TRAIL, ATPLite viability luminescence. cell killing (% activity), % at 4 µM or 5 µM. 0.41% of 220,000 active;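 active means cell killing above 50% in the first pass at 4 µM, then a duplicate retest at 5 µM averaging 50% or more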;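 further: plate controls were cells with TRAIL plus DMSO for no effect and medium-only wells lacking cells for full effect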
An asterisk follows results filed as active; nt = not tested or not shown. Rows were chosen to be rich in hits. Some 2.2% of all compounds tested hit in one or more screens of this group.

SMILES	TRAIL sens C8	FLuc act counter	PKD1 inh	Wee1 degr inh	FLuc inh counter	PPC-1+TRAIL kill
O=C(O)c1ccc(NC2=C/C(=N/S(=O)(=O)c3ccccc3)c3ccccc3C2=O)cc1	38	0.9	-2	3	11	30
Oc1ccc(-c2nc3ccccc3s2)cc1	62*	nt	nt	1	nt	32
CCCN(CCC)S(=O)(=O)c1ccc(Cl)c(OC)c1	0	1	-3	4	-4	8
CCOC(=O)c1ccc(CC(=O)c2oc3cc(O)ccc3c2C)o1	-4	1.1	9	10*	-8	8
C=C1C(=O)OC2C=C(CO)C3OC3C3OC3(C)CC(OC(=O)/C(=C/C)COC(C)=O)C12 (configuration not stated)	63*	nt	nt	nt	nt	nt
CC(NC(=O)C(=O)c1cn(CC(=O)N2CCOCC2)c2ccccc12)c1ccccc1 (configuration not stated)	9	nt	nt	nt	nt	nt
Cc1ccccc1OCC(=O)Nc1nc2ccccc2[nH]1	-2	0.2	8	0	84*	44
O=C(COC(=O)COc1ccccc1[N+](=O)[O-])NC1CCCC1	1	1.1	-3	10*	-9	11
Nc1ccc(N=Nc2ccc(N)cc2)cc1	48	0.4	-6	1	64*	18
O=C(Nc1nccs1)c1ccc(-c2ccc(F)c(Cl)c2)o1	13	nt	nt	nt	nt	nt
Nc1nc(=S)c2ncn([C@@H]3O[C@H](CO)[C@@H](O)[C@H]3O)c2[nH]1	73*	nt	nt	nt	nt	nt
O=C(NC1=NCCS1)c1csc2ccccc12	30	0.4	-1	0	55*	20
Cc1cccc(CC(=O)Nc2sc(C(C)C)cc2C(=O)N2CCOCC2)c1	-11	nt	nt	nt	nt	nt
COc1ccc(OC(=O)c2cc3ccccc3o2)cc1	8	0.4	3	0	57*	28
CCn1c(COc2ccccc2C)nnc1SCC(=O)O	-5	1.1	-3	-2	-6	12
O=C1C=CC(=Nc2ccc3c(c2)Cc2ccccc2-3)O1	9	nt	nt	nt	nt	nt
O=C1/C(=C\c2cccs2)Sc2ccc3ccccc3c21	37	0.5	-9	0	54*	12
Fc1ccccc1-c1nc(-c2ccccc2)no1	6	0.4	5	0	60*	25
O=C(CNC(=O)c1cccc(-n2cnnn2)c1)Nc1ccc(F)c(F)c1	-11	nt	nt	nt	nt	nt
COc1cccc(NC(=O)CSC2=C(C#N)C(c3ccco3)C3=C(CCCC3=O)N2)c1 (configuration not stated)	-4	1	-17	10*	1	-21
COc1ccc(-c2ccc(NC(=O)c3ccco3)cc2)nn1	83*	nt	nt	nt	nt	nt
OC(C#CCN1CCCC1)(c1ccccc1)c1cccnc1 (configuration not stated)	-6	nt	nt	10*	nt	9
O=C(/C=C/c1ccccc1)Nc1ccc(N2CCCCC2)cc1	24	0.8	-3	9.0*	16	22
CCOC(=O)c1ccc(CC(=O)c2ccc(O)c(O)c2O)o1	-1	1	8	0	-4	7
COc1ccc(S(=O)(=O)CC(=O)c2cc3cc(Br)ccc3oc2=O)cc1	-18	nt	nt	nt	nt	nt
SMILES	TRAIL sens C8	FLuc act counter	PKD1 inh	Wee1 degr inh	FLuc inh counter	PPC-1+TRAIL kill
O=[N+]([O-])c1c(Nc2ccccc2O)cc(Cl)c2nonc12	71*	nt	nt	nt	nt	nt
COc1cc(Cl)cc(CN2CCC(CCC(=O)NC3CC3)CC2)c1OC	-3	nt	nt	nt	nt	nt
Cc1ccc(C(=O)NC2CCc3ccccc3C2=O)cc1 (configuration not stated)	27	0.4	-8	5	62*	30
N#C/C(=C(/O)c1ccc([N+](=O)[O-])s1)c1nc2ccccc2[nH]1	44*	nt	nt	2	nt	26
COc1ccc(CCNC(=O)COC(=O)Cn2cnc3c2c(=O)n(C)c(=O)n3C)cc1	-10	nt	nt	nt	nt	nt
CC12CCC(=O)N1C(C(=O)OCC(=O)Nc1sccc1C#N)CS2 (configuration not stated)	-1	1	-3	-2	-2	2
CN(C)c1ccc(S(=O)(=O)N2CCC(Cc3ccccc3)CC2)cn1	-3	nt	nt	nt	nt	nt
CN(C)C=Nc1ccc2nc3c(cc2c1)[nH]c1ccccc13	76*	nt	nt	nt	nt	nt
O=C(/C=C/c1ccc(OC(F)F)cc1)Nc1cccc(S(=O)(=O)NC2=NCCCCC2)c1	57*	nt	nt	nt	nt	nt
Cc1cccc(/C=N/NC(=O)c2ccc3c(c2)OCCO3)c1O	76*	nt	nt	nt	nt	nt
O=C(OCc1cc(=O)oc2cc(O)ccc12)c1cc(S(=O)(=O)N2CCOCC2)ccc1F	68*	nt	nt	nt	nt	nt
COc1ccc(-n2ncc(N(C)n3cccc3)c(Cl)c2=O)cc1	35	0.5	-7	3	54*	19
O=C(N[C@@H](Cc1ccccc1)C(=O)N1CCN(S(=O)(=O)c2ccc(F)cc2)CC1)c1ccco1	2	nt	nt	nt	nt	nt
Cc1ccc2c(c1)COc1c3ccc(C(=O)NCCO)cc3nn1-2	32	nt	nt	nt	nt	23
CCCCOc1ccc(-c2nc(=S)[nH][nH]2)cc1	61*	1	0	1	-4	16
Brc1ccccc1-c1nc(-c2ccccc2)no1	nt	0.3	-2	0	73*	25
CN(Cc1ccc(Cl)cc1Cl)C(=O)c1cc(=O)c2ccccc2o1	-1	nt	nt	nt	nt	nt
Cc1nn(C)c(C)c1/C=N/NC(=O)C(C)(C)Oc1ccc(Cl)cc1	-13	1.1	2	-2	-6	14
CCOc1ccc(NS(=O)(=O)c2ccc3[nH]cc(C(=O)NCC4CCCO4)c(=O)c3c2)cc1 (configuration not stated)	-5	1.1	2	0	-11	nt
O=C(Nc1cccc([N+](=O)[O-])c1)Nc1cccc([N+](=O)[O-])c1	21	1	0	0	-1	21
O=C1N(c2ccccc2)CCN1c1ccccc1	64*	nt	nt	nt	nt	nt
CCC(CC)c1nnc(NC(=O)c2ccc3c(c2)OCO3)s1	2	nt	nt	nt	nt	nt
Cn1c(COc2cccc3ccccc23)nnc1SCC(=O)OC1CCCCC1	6	nt	nt	9.5*	nt	-9
O=C(O)CSc1cc(C(=O)c2ccccc2O)cn2c(=O)c3c(-c4ccccc4)csc3nc12	-20	0.6	-7	-3	41	5
C#CCOCCOCCOCCNc1nc(N2CCN(C(=O)C([C@@H](C)CC)n3cc(C(N)CC(C)C)nn3)CC2)nc(N2CCN(C(=O)[C@H](CCC(=O)O)n3cc(C(N)Cc4ccc(O)cc4)nn3)CC2)n1 (some centres not stated)	-16	1.1	5	11*	-11	2
SMILES	TRAIL sens C8	FLuc act counter	PKD1 inh	Wee1 degr inh	FLuc inh counter	PPC-1+TRAIL kill
c1ccc(CSc2ccc(-c3cccnc3)nn2)cc1	3	0.6	1	-2	40	44
COc1ccc(NC(=O)Nc2ccc(OC)cc2)cc1	0	1	-7	-1	2	16
O=C(COC(=O)c1ccccc1C(=O)c1ccc(Cl)c([N+](=O)[O-])c1)NC1CC1	93*	1.1	-5	-2	-8	9
CCOc1ccc(NC(=O)Nc2cccs2)cc1	51*	0.2	-5	0	83*	46
CCNC(=O)c1c(NC(=O)c2cc(-c3cc(C)cc(C)c3O)n[nH]2)sc2c1CCCC2	13	nt	nt	nt	nt	nt
CCOC(=O)CSc1nnc(-c2ccc(Cl)cc2Cl)o1	13	0.4	1	-3	56*	21
COC(=O)C[C@H]1C=C[C@@H](NS(=O)(=O)c2ccccc2)[C@@H](CO)O1	3	nt	nt	nt	nt	nt
